Measurements from the M2OR odorant receptor database.
Changes are numbered by the printed parent chain.

Tests used:
Conditions in all cases: stereoisomer not certain
[1] = tested on: T1, OR4K1 R304H
T1 sequence (whole entry): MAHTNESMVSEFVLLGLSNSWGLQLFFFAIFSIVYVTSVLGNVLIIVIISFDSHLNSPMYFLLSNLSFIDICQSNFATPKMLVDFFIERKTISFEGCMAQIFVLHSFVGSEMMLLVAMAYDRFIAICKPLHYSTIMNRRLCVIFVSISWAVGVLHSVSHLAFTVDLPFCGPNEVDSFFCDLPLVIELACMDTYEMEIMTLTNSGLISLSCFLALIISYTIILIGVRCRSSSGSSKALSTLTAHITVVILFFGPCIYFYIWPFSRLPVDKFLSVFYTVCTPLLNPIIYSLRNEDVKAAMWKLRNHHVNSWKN
Outline: (§1)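 Whether a receptor–molecule pair is responsive (active) rests on the original authors' judgment that its measured signal was statistically different from baseline. Pairs without that judgment are non-responsive (inactive). Sources used varied assay methods, commonly transient luciferase assays in mammalian cell lines.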

[2] = biological target: T2, OR4K13 (Homo sapiens) (UniProt Q8NH42)
T2 sequence (whole entry): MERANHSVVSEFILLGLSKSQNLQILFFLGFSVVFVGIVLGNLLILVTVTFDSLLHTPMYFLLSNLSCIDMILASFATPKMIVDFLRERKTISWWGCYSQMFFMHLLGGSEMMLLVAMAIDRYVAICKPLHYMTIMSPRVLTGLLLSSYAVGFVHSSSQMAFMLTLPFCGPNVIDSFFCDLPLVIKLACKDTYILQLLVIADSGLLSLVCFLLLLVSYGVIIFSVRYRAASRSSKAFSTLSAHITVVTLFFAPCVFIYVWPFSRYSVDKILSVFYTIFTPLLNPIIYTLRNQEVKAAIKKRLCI
Outline: as §1

[3] = biological target: T3, OR4K14 (Homo sapiens) (UniProt Q8NGD5)
T3 sequence (whole entry): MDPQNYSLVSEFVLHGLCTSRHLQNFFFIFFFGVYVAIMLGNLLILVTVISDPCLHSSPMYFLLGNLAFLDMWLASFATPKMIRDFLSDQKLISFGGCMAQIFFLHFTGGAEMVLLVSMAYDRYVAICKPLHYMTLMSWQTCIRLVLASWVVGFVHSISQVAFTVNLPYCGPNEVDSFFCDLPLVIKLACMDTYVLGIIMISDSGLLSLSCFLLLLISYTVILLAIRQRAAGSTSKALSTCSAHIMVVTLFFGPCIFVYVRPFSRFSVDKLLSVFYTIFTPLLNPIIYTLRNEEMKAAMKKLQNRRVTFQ
Outline: as §1

[4] = biological target: T4, OR4K2 (Homo sapiens) (UniProt Q8NGD2)
T4 sequence (whole entry): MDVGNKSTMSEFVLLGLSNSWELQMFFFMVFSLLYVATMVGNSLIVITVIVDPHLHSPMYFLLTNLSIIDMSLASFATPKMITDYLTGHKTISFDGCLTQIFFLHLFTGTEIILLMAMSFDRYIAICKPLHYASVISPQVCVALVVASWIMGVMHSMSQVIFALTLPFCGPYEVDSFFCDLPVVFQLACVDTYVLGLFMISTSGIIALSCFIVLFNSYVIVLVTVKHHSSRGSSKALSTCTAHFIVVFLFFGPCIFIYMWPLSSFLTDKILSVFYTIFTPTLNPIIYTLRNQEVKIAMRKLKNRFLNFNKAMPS
Outline: as §1

[5] = tested on: T5, OR4K2
T5 sequence (whole entry): T4 sequence (whole entry) with N307I
Outline: as §1

[6] = biological target: T6, OR4K5 (Homo sapiens) (UniProt Q8NGD3)
T6 sequence (whole entry): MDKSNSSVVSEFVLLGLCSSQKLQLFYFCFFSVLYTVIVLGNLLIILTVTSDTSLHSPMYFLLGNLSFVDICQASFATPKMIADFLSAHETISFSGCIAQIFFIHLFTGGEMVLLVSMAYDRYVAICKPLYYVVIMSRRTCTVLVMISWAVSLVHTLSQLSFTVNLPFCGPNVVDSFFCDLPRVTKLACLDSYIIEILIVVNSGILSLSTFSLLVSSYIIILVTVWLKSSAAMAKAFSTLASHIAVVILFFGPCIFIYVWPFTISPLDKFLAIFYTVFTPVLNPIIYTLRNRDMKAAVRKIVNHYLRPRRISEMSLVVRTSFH
Outline: as §1

[7] = tested on: T7, OR4KF
T7 sequence (whole entry): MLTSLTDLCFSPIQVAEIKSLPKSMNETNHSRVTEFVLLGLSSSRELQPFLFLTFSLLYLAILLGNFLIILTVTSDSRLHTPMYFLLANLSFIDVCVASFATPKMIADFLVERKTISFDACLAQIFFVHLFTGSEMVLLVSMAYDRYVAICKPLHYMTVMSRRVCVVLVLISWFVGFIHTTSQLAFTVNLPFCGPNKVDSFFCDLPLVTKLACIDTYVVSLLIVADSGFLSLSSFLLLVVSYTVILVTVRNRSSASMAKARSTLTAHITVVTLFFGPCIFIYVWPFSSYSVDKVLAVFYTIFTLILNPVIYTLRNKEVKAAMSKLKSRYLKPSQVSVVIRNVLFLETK
Outline: as §1

[8] = tested on: T8, OR4KH
T8 sequence (whole entry): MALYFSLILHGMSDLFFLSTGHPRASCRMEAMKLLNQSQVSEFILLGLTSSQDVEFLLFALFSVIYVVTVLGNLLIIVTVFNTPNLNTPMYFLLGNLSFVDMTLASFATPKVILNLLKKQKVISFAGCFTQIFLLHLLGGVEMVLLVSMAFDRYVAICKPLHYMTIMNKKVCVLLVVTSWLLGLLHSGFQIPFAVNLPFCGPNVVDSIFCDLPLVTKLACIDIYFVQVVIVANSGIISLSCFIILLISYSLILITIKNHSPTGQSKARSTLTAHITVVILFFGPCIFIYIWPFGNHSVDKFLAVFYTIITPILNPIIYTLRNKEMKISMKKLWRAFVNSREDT
Outline: as §1

[9] = biological target: T9, OR4L1 (Homo sapiens) (UniProt Q8NH43)
T9 sequence (whole entry): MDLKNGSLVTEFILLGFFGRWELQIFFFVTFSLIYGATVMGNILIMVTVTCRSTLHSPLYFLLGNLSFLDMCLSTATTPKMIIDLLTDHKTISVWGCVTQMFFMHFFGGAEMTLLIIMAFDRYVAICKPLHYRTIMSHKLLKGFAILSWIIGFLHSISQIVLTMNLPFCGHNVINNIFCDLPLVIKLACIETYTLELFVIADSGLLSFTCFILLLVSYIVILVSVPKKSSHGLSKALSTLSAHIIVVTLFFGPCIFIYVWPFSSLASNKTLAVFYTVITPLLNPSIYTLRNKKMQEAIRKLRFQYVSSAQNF
Outline: as §1

[10] = tested on: T10, OR4L1
T10 sequence (whole entry): T9 sequence (whole entry) with R52S
Outline: as §1

[11] = biological target: T11, OR4M1 (Homo sapiens) (UniProt Q8NGD0)
T11 sequence (whole entry): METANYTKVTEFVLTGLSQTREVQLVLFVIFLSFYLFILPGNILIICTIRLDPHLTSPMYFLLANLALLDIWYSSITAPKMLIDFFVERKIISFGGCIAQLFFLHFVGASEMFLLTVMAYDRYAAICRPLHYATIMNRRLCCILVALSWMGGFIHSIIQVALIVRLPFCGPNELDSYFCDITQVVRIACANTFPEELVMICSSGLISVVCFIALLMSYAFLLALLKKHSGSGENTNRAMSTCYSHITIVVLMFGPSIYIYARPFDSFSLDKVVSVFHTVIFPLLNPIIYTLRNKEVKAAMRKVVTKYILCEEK
Outline: as §1

[12] = tested on: T12, OR4M1 H277N V279L L284H
T12 sequence (whole entry): T11 sequence (whole entry) with H277N, V279L, L284H
Outline: as §1

[13] = biological target: T13, OR4M2 (Homo sapiens) (UniProt Q8NGB6)
T13 sequence (whole entry): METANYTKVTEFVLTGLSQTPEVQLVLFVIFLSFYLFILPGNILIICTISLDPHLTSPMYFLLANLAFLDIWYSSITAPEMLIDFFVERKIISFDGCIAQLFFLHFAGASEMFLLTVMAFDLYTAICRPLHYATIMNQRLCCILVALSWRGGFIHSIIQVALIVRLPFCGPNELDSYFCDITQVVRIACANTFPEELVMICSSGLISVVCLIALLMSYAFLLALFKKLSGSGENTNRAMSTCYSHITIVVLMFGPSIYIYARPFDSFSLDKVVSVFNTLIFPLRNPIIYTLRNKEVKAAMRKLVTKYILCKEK
Outline: as §1

[14] = biological target: T14, OR4N2 (Homo sapiens) (UniProt Q8NGD1)
T14 sequence (whole entry): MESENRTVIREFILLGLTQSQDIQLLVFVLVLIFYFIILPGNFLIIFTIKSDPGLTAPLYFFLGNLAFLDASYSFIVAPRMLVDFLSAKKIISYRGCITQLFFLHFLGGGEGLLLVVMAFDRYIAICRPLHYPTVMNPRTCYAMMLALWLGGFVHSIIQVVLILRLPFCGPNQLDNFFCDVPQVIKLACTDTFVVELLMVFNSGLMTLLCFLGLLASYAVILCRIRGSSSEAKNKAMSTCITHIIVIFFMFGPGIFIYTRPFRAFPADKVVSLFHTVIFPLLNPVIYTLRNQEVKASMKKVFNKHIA
Outline: as §1

[15] = tested on: T15, OR4N2 A57V I76T
T15 sequence (whole entry): T14 sequence (whole entry) with A57V, I76T
Outline: as §1

[16] = tested on: T16, OR4N2 R260C F279L R290H
T16 sequence (whole entry): T14 sequence (whole entry) with R260C, F279L, R290H
Outline: as §1

[17] = biological target: T17, OR4K15 (Homo sapiens) (UniProt Q8NH41)
T17 sequence (whole entry): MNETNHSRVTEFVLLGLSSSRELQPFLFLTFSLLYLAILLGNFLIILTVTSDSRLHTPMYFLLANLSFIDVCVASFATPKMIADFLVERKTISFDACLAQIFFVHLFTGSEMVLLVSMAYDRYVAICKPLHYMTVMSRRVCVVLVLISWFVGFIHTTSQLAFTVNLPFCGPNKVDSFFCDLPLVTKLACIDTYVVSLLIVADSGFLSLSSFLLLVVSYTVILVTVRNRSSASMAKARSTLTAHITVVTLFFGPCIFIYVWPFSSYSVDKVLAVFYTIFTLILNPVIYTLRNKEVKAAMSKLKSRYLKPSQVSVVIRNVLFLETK
Outline: as §1

[18] = biological target: T18, OR4K17 (Homo sapiens) (UniProt Q8NGC6)
T18 sequence (whole entry): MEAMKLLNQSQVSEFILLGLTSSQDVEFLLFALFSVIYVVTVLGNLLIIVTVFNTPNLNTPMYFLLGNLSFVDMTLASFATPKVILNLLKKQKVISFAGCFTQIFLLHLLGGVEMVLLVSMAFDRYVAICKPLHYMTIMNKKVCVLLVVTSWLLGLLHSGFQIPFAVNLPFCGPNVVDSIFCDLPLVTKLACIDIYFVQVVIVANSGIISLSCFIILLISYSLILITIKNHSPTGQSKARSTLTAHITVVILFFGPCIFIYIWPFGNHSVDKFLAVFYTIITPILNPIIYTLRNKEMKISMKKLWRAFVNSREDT
Outline: as §1

[19] = biological target: OR4K3 (Homo sapiens) (UniProt Q96R72)
Chain of OR4K3 (Homo sapiens) (Q96R72 whole entry): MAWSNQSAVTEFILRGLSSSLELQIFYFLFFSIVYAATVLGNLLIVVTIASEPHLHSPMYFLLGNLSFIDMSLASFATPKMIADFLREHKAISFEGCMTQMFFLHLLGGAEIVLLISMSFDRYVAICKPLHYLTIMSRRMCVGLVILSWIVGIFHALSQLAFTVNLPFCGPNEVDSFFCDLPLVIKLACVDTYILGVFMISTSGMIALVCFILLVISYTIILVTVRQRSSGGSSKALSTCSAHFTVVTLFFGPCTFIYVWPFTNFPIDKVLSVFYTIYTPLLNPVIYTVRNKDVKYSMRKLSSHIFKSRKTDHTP
Outline: as §1

[20] = biological target: OR4M2B (Homo sapiens) (UniProt A0A0X1KG70)
Chain of OR4M2B (Homo sapiens) (A0A0X1KG70 whole entry): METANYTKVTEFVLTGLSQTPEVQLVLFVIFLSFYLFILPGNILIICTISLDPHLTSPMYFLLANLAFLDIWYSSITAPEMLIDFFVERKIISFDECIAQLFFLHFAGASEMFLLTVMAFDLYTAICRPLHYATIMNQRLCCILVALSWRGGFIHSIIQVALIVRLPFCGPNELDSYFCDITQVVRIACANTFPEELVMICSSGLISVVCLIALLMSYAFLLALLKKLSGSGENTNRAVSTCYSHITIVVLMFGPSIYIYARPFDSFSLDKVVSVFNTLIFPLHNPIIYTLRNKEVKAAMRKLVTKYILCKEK
Outline: as §1

Measured: odorant receptor agonist call;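 further: active if original authors judged signal statistically different from baseline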

CCC1OC(C)=C(O)C1=O (stereo not drawn)
not listed: [17] | [18] | [19] | [20]
inactive: all other assays above

O=c1ccc2ccccc2o1
inactive: [14]

CCCCCCC=CCCC=O
not listed: [7] | [8] | [19] | [20]
inactive: all other assays above

CC1=C(O)C(=O)C(C)O1 (stereo not drawn)
not listed: [17] | [18] | [19] | [20]
inactive: all other assays above

CC(CO)CS (stereo not drawn)
inactive: [2] | [3] | [17] | [18] | [4] | [6] | [9] | [11] | [13] | [14]

CC(=O)c1c(C)c([N+](=O)[O-])c(C(C)(C)C)c([N+](=O)[O-])c1C
not listed: [1] | [5] | [7] | [8] | [10] | [12] | [15] | [16]
inactive: all other assays above

CCCC(S)CCOC(C)=O (stereo not drawn)
not listed: [17] | [18] | [19] | [20]
inactive: all other assays above

CC1=NC(C)C(C)S1 (stereo not drawn)
not listed: [17] | [18] | [19] | [20]
inactive: all other assays above
